Data as given in ChEMBL document CHEMBL1145814, “Antiretroviral activity of semisynthetic derivatives of glycopeptide antibiotics” (J Med Chem, 2003).
Values after ≈ are worked out from the molar mass of the structure shown.

Assays:
Mus musculus [1] = species: Mus musculus; test: Minimal inhibitory concentration required to cause a microscopic detectable alteration of C3H/3T3 embryo murine fibroblast cell morphology; format: functional
Procedure, shortened: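 Uninfected C3H/3T3 murine embryo fibroblast cultures were exposed to test compound and checked microscopically for changes in cell morphology. The MIC is the concentration causing a microscopically detectable alteration of morphology.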

CCRF-CEM = test: Inhibitory concentration against proliferation of human T-lymphocytic (CEM) cells; format: functional, cell-based; conditions: Homo sapiens, CCRF-CEM
Procedure, shortened: (§1)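 (5–7.5) × 10^4 cells per well were incubated with test compound at 37 °C in a humidified CO2 atmosphere. L1210 murine leukemia cells grew for 48 h, and CEM and Molt4/clone 8 human lymphocytes grew for 72 h. Cells were then counted with a Coulter counter. IC50 is the concentration inhibiting proliferation by 50%.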

[2] = tested on: Human immunodeficiency virus 2; test: Concentration required to protect human T-lymphocytic cells against the cytopathogenicity of HIV-2; format: functional, organism-based; conditions: Human immunodeficiency virus 2
[3] = tested on: Human immunodeficiency virus 1; test: Effective concentration of compound required to protect human T-lymphocytic cells against the cytopathogenicity of HIV-1; format: functional, organism-based; conditions: Human immunodeficiency virus 1
L1210 = test: Inhibitory concentration of compound against proliferation of murine lukemia cells L1210 was determined; format: functional, cell-based; conditions: Mus musculus; procedure, shortened: as §1
MOLT-4 = test: Inhibitory concentration of compound against proliferation of human T-lymphocytic cells MOLT-4/C8 was determined; format: functional, cell-based; procedure, shortened: as §1
Mus musculus [4] = species: Mus musculus; test: Effective concentration of compound required to protect C3H/3T3 embryo murine fibroblasts against the MSV induced transformation; format: functional, organism-based; conditions: Mus musculus, C3H/3T3
Procedure, shortened: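 Monolayer murine embryo fibroblast C3H/3T3 cultures were infected with Moloney murine sarcoma virus at 75 focus-forming units and cultured with test compound. Transformation was examined microscopically on day 6 postinfection. EC50 is the concentration protecting cells against MSV-induced transformation by 50%.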

Compound | IC50 (CCRF-CEM) [µM] | EC50 [2] [µM] | EC50 [3] [µM] | IC50 (L1210) [µM] | IC50 (MOLT-4) [µM] | MIC (Mus musculus [1]) [µM] | EC50 (Mus musculus [4]) [µM]
CNC(=O)[C@H]1NC(=O)[C@H]2NC(=O)[C@H](NC(=O)[C@@H]3NC(=O)[C@H](CC(N)=O)NC(=O)[C@H](NC(=O)[C@@H](CC(C)C)NC)[C@H](O)c4ccc(c(Cl)c4)Oc4cc3cc(c4O[C@@H]3O[C@H](CO)[C@@H](O)[C@H](O)[C@H]3O[C@H]3C[C@](C)(N)[C@@H](O)[C@H](C)O3)Oc3ccc(cc3)[C@H]2O[C@H]2C[C@](C)(N)[C@@H](O)[C@H](C)O2)c2ccc(O)c(c2)-c2c(O)cc(O)cc21 | > 500 | > 250 | > 250 | > 500 | > 500 | – | –
CN[C@@H](CC(C)C)C(=O)NC1C(=O)N[C@@H](CC(N)=O)C(=O)NC2C(=O)NC3C(=O)NC(C(=O)N[C@@H](C(=O)O)c4cc(O)cc(O)c4-c4cc3ccc4O)C(O)c3ccc(c(Cl)c3)Oc3cc2cc(c3O)Oc2ccc(cc2Cl)C1O (stereo partly specified) | > 500 | > 250 | 65 | > 500 | > 500 | > 100 | > 100
COC(=O)[C@@H]1NC(=O)C2NC(=O)C(NC(=O)C(N)c3cc(Oc4ccc(CC(NC(=O)OCc5ccccc5)C(=O)O)cc4Cl)c(O)c(c3)Oc3ccc(cc3Cl)C2O)c2ccc(O)c(c2)-c2c(O)cc(O)cc21 (stereo partly specified) | > 500 | 85 | 25 | > 500 | > 500 | – | –
COC(=O)[C@@H]1NC(=O)C2NC(=O)C(NC(=O)C(NC(=O)OC(C)(C)C)c3cc(Oc4ccc(CC(NC(=O)OCc5ccccc5)C(=O)O)cc4Cl)c(O)c(c3)Oc3ccc(cc3Cl)C2O)c2ccc(O)c(c2)-c2c1cc(O)c(CNC1C3CC4CC(C3)CC1C4)c2O (stereo partly specified) | 240 | 11 | 17 | 95 | 122 | > 100 | 26
CN(Cc1ccc(Cl)cc1)Cc1c(O)cc2c(c1O)-c1cc(ccc1O)C1NC(=O)C3NC(=O)C4NC(=O)C(Cc5ccc(c(Cl)c5)Oc5cc3cc(c5O)Oc3ccc(cc3Cl)C(O)C(NC1=O)C(=O)N[C@H]2C(=O)O)NC(=O)C(N)c1ccc(O)c(c1)Oc1cc(O)cc4c1 (stereo partly specified) | > 100 | 20 | 17 | > 100 | > 100 | > 100 | 11
CNC1C(=O)NC2Cc3ccc(cc3)Oc3cc4cc(c3O[C@@H]3O[C@@H](C(=O)O)[C@@H](O)[C@H](O)[C@@H]3N)Oc3ccc(cc3Cl)C(O)C3NC(=O)C(NC(=O)C4NC(=O)C(NC2=O)c2cc(cc(O)c2Cl)Oc2cc1ccc2O)c1ccc(O)c(c1)-c1c(O[C@H]2O[C@H](CO)[C@@H](O)[C@@H](O)[C@@H]2O)cc(O)cc1[C@H](C(=O)O)NC3=O (stereo partly specified) | > 500 | > 250 | > 250 | > 500 | > 500 | > 100 | > 100
CNC(=O)[C@@H]1NC(=O)C2NC(=O)C(NC(=O)C3NC(=O)C(CC(N)=O)NC(=O)C(NC(=O)C(CC(C)C)NC)C(O)c4ccc(c(Cl)c4)Oc4cc3cc(c4O)Oc3ccc(cc3)C2O)c2ccc(O)c(c2)-c2c1cc(O)c(CN1CCN(Cc3ccc(-c4ccccc4)cc3)CC1)c2O (stereo partly specified) | > 100 | 5.5 | 4 | > 100 | > 100 | > 100 | 12
CNC(=O)[C@@H]1NC(=O)C2NC(=O)C(NC(=O)C3NC(=O)C(CC(N)=O)NC(=O)C(N)C(O)c4ccc(c(Cl)c4)Oc4cc3cc(c4O)Oc3ccc(cc3)C2O)c2ccc(O)c(c2)-c2c1cc(O)c(CNC1C3CC4CC(C3)CC1C4)c2O (stereo partly specified) | > 250 | 20 | 13 | > 250 | > 250 | > 100 | 14
CCCCCCCCCCNCc1c(O)cc2c(c1O)-c1cc(ccc1O)C1NC(=O)C3NC(=O)C4NC(=O)C(Cc5ccc(c(Cl)c5)Oc5cc3cc(c5O)Oc3ccc(cc3Cl)C(O)C(NC1=O)C(=O)N[C@H]2C(=O)NCCCN(C)C)NC(=O)C(N)c1ccc(O)c(c1)Oc1cc(O)cc4c1 (stereo partly specified) | > 100 | 6.1 | 1.4 | 48 | > 100 | – | –
CCCCc1ccc(CNC2C(Oc3c4cc5cc3Oc3ccc(cc3Cl)C(O)C3NC(=O)C(NC(=O)C5NC(=O)C5NC(=O)C(Cc6ccc(cc6)O4)NC(=O)C(NC)c4ccc(O)c(c4)Oc4cc(O)c(Cl)c5c4)c4ccc(O)c(c4)-c4c(cc(O)c(CN5CCN(Cc6ccc(-c7ccccc7)cc6)CC5)c4O)[C@H](C(=O)NCCCN(C)C)NC3=O)OC(C(=O)NCCCN(C)C)C(O)C2O)cc1 (stereo partly specified) | 212 | 20 | 3.5 | 25 | 35 | 20 (≈ 39.3 µg/mL) | > 4
CNC(=O)[C@@H]1NC(=O)C2NC(=O)C(NC(=O)C3NC(=O)C4NC(=O)C(Cc5ccc(c(Cl)c5)Oc5cc3cc(c5O)Oc3ccc(cc3Cl)C2O)NC(=O)C(N)c2ccc(O)c(c2)Oc2cc(O)cc4c2)c2ccc(O)c(c2)-c2c(O)cc(O)cc21 (stereo partly specified) | > 500 | 17 | 15 | > 500 | > 500 | > 100 | > 20

Continued, in another order:

IC50 (CCRF-CEM) [µM] | EC50 [2] [µM] | EC50 [3] [µM] | IC50 (L1210) [µM] | IC50 (MOLT-4) [µM] | Compound | MIC (Mus musculus [1]) [µM] | EC50 (Mus musculus [4]) [µM]
104 | 6 | 13 | 22 | 25 | O=C(NC1C(=O)NC2Cc3ccc(c(Cl)c3)Oc3cc4cc(c3O)Oc3ccc(cc3Cl)C(O)C3NC(=O)C(NC(=O)C4NC(=O)C(NC2=O)c2cc(O)cc(c2)Oc2cc1ccc2O)c1ccc(O)c(c1)-c1c(O)cc(O)cc1[C@H](C(=O)O)NC3=O)OC12CC3CC(CC(C3)C1)C2 (stereo partly specified) | > 20 | 9.8
24 | > 20 | > 20 | 19 | 27 | CCCCCCCCCCNCc1c(O)cc2c(c1O)-c1cc(ccc1O)[C@H]1NC(=O)[C@@H]3NC(=O)[C@H](CC(N)=O)NC(=O)[C@H](NC(=O)[C@@H](CC(C)C)NC)[C@H](O)c4ccc(c(Cl)c4)Oc4cc3cc(c4O[C@@H]3O[C@H](CO)[C@@H](O)[C@H](O)[C@H]3O[C@H]3C[C@](C)(N)[C@@H](O)[C@H](C)O3)Oc3ccc(cc3)[C@@H](O[C@H]3C[C@](C)(N)[C@@H](O)[C@H](C)O3)[C@H](NC1=O)C(=O)N[C@@H]2C(=O)O | – | –
108 | 15 | 10 | 192 | 108 | O=CC(=O)c1[nH]c2ccccc2c1NC1C(=O)NC2Cc3ccc(c(Cl)c3)Oc3cc4cc(c3O)Oc3ccc(cc3Cl)C(O)C3NC(=O)C(NC(=O)C4NC(=O)C(NC2=O)c2cc(O)cc(c2)Oc2cc1ccc2O)c1ccc(O)c(c1)-c1c(O)cc(O)cc1[C@H](C(=O)O)NC3=O (stereo partly specified) | > 100 | 4.4
106 | > 50 | 20 | 20 | > 50 | CCCCc1ccc(CN2CCN(Cc3c(O)cc4c(c3O)-c3cc(ccc3O)C3NC(=O)C5NC(=O)C6NC(=O)C(Cc7ccc(cc7)Oc7cc5cc(c7OC5OC(C(=O)O)C(O)C(O)C5N)Oc5ccc(cc5Cl)C(O)C(NC3=O)C(=O)N[C@H]4C(=O)O)NC(=O)C(NC)c3ccc(O)c(c3)Oc3cc(O)c(Cl)c6c3)CC2)cc1 (stereo partly specified) | 100 (≈ 163 µg/mL) | 6.9
60 | 8.3 | 20 | – | – | CCCCc1ccc(CNCc2c(O)cc3c(c2O)-c2cc(ccc2O)C2NC(=O)C4NC(=O)C5NC(=O)C(Cc6ccc(c(Cl)c6)Oc6cc4cc(c6O)Oc4ccc(cc4Cl)C(O)C(NC2=O)C(=O)N[C@H]3C(=O)O)NC(=O)C(NC(=O)OC(C)(C)C)c2ccc(O)c(c2)Oc2cc(O)cc5c2)cc1 (stereo partly specified) | > 100 | 7.6
9.4 | > 10 | > 10 | 29 | 21 | CCCCCCCCCCNC(=O)[C@H]1NC(=O)[C@H]2NC(=O)[C@H](NC(=O)[C@@H]3NC(=O)[C@H](CC(N)=O)NC(=O)[C@H](NC(=O)[C@@H](CC(C)C)NC)[C@H](O)c4ccc(c(Cl)c4)Oc4cc3cc(c4O[C@@H]3O[C@H](CO)[C@@H](O)[C@H](O)[C@H]3O[C@H]3C[C@](C)(N)[C@@H](O)[C@H](C)O3)Oc3ccc(cc3)[C@H]2O[C@H]2C[C@](C)(N)[C@@H](O)[C@H](C)O2)c2ccc(O)c(c2)-c2c(O)cc(O)cc21 | – | –
80 | > 10 | 5 | 20 | 18 | CCCCOc1ccc(CNC2C(Oc3c4cc5cc3Oc3ccc(cc3Cl)C(O)C3NC(=O)C(NC(=O)C5NC(=O)C5NC(=O)C(Cc6ccc(cc6)O4)NC(=O)C(N(C)Cc4ccc(OCCCC)cc4)c4ccc(O)c(c4)Oc4cc(O)c(Cl)c5c4)c4ccc(O)c(c4)-c4c(O)cc(O)cc4[C@H](C(=O)NCCCN(C)C)NC3=O)OC(C(=O)NCCCN(C)C)C(O)C2O)cc1 (stereo partly specified) | 20 (≈ 37.6 µg/mL) | > 4
123 | 6 | 7 | 30 | 26 | NC1C(=O)NC2Cc3ccc(c(Cl)c3)Oc3cc4cc(c3O)Oc3ccc(cc3Cl)C(O)C3NC(=O)C(NC(=O)C4NC(=O)C(NC2=O)c2cc(O)cc(c2)Oc2cc1ccc2O)c1ccc(O)c(c1)-c1c(O)cc(O)cc1[C@H](C(=O)NC1C2CC4CC(C2)CC1C4)NC3=O (stereo partly specified) | > 100 | 2.1
